# The list is not random: actives were taken first. Their share in the collection is about 2.1%.
# aSyn 5UTR inh: 5' untranslated region of α-synuclein, MLPCN primary screen; alpha-synuclein 5'UTR reporter, inhibitor activity; inhibition, % (tested at 7.5 µM); 0.82% of 300,000 active; AID 1813; in the data active = inhibition above about 60%;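 note: H4 neuroglioblastoma cells stably carrying SNCA 5'UTR luciferase fusion; 0% = DMSO wells and 100% = positive control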
# EWS-Fli block: EWS/Fli transcriptional activity inhibition; A673 NR0B1-luciferase reporter, viability-normalised; inhibition, % at 12.6 µM; 0.67% of 350,000 active; AID 651661;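 active = mean inhibition of at least 50% after viability correction, with every replicate also passing that limit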;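 note: firefly luciferase signal divided by Alamar Blue viability fluorescence both relative to DMSO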
# FN deposition inh: fibronectin deposition inhibition. AH1F fibroblasts, Alexa488-fibronectin deposition fluorescence, overnight. inhibition, % at 12.6 µM. 0.086% of 350,000 active;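 active = mean inhibition across replicates of 30% or more, regardless of how many single replicates reach that level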;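 note: positive control wells lacked labelled fibronectin entirely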
#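 Assay system: AH1F fibroblast monolayer, labelled fibronectin deposition. Amount: 10000 cells per well. Also added: labelled fibronectin 24 nM. Compound: single-point pinned compound. Incubation: cell attachment 1 h, compound and FN exposure overnight. Detection: fluorescence after three HBSS washes, excitation 485 nm, emission 525 nm. Read-out: inhibition of fibronectin deposition signal.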
# Shn3 inh set2: reduces Shn3 3'UTR luciferase signal in osteoblasts; 0.52% of 360,000 active; inhibition, % at 12.5 µM; AID 588674; Clone20 osteoblast Shn3 3'UTR firefly luciferase, 24 h;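 active = mean inhibition of at least 75% with every replicate also reaching 75%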;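 note: 0% = median of neutral control wells and 100% = pilot-screen positive control compound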
# PAX8 reporter: lowers PAX8-driven luciferase in RMG-I cells | 1.2% of 360,000 active | RMG-I TPO-luciferase reporter, SteadyGlo, 24 h | inhibition, % at 12.6 µM | AID 652154;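 active = mean replicate inhibition at least 60% with every replicate also reaching 60%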;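 note: luciferase light reporting Pax8 driven TPO promoter activity; plate controls were median of neutral control wells for no effect and mitoxantrone controls for full effect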
# EBV LMP1 NFkB: inhibitors of Epstein-Barr LMP1-induced NF-kappaB reporter | LMP1-induced NF-kappaB luciferase reporter cells, luminescence | inhibition, % at 12.5 µM | 0.69% of 350,000 active; in the data active = inhibition above about 41%;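 note: 0% = neutral control wells and 100% = reference inhibitor control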
# * = called active by the depositor; ? = inconclusive; · = no result given.
SMILES,aSyn 5UTR inh,EWS-Fli block,FN deposition inh,Shn3 inh set2,PAX8 reporter,EBV LMP1 NFkB
CO[C@@H]1CN(C)C(=O)c2ccc(NC(=O)c3ccc(F)cc3)cc2OC[C@@H](C)N(C(C)=O)C[C@@H]1C,·,-7,6,·,-12,·
CCCCCCCCC[n+]1cccc2c3ccccc3ccc21,69*,·,·,89*,·,48*
CCC(=O)N(C)C[C@@H]1Oc2ncc(-c3ccc(C)cc3)cc2C(=O)N([C@H](C)CO)C[C@@H]1C,·,-2,-1,·,·,·
CC1CCCN(S(=O)(=O)c2ccc(C(=O)Nc3nnc(-c4ccccn4)o3)cc2)C1 (stereo unspecified),24,14,-9,-6,16,-3
C[C@@H]1CN([C@H](C)CO)C(=O)c2cc(Br)cnc2O[C@@H]1CN(C)CC1CCCC1,·,-14,·,·,·,·
Cc1ccc(C)c(NC(=S)NC(NC(=O)/C=C/c2ccccc2)C(Cl)(Cl)Cl)c1 (stereo unspecified),-14,·,-6,79,68*,13
Cc1ccc(-n2ncc3c(=O)n(CC(=O)N4CCN(C(=O)c5ccco5)CC4)cnc32)cc1,·,1,-2,14,73*,-2
CCC(=O)N[C@@H]1C=C[C@@H](CC(=O)NCc2cc(F)cc(F)c2)O[C@@H]1CO,·,-5,-9,·,-6,·
C[C@H]1CN([C@@H](C)CO)C(=O)c2cccc(NC(=O)Nc3ccc(F)cc3)c2O[C@H]1CN(C)C(=O)Nc1ccc(F)cc1,·,-5,·,·,·,·
C[C@@H]1CN([C@H](C)CO)C(=O)c2cc(NS(=O)(=O)c3ccccc3)ccc2O[C@@H](C)CCCCO[C@@H]1CN(C)S(=O)(=O)c1ccc(Cl)cc1,·,0,6,·,52,·
COC(=O)C1=C(C)N(c2ccc(Cl)cc2)/C(=C/c2ccc(O)cc2)C1=O,-22,13,0,-13,15,4
CCCOc1ccccc1N/C(=N/c1nc(C)cc(C)n1)NC(=O)COc1ccc(OC)cc1,10,·,·,91*,·,24
O=C(CCCN1C(=O)/C(=C/c2ccccc2Cl)SC1=S)N1CCCC1,-28,3,5,-35,-4,7
COC(=O)c1[nH]c2c(c1C)C(=O)CC(c1cc(OC)ccc1OC)C2 (stereo unspecified),-29,54*,-21,15,21,-3
COc1ccccc1NC(=O)N(C)C[C@@H]1Oc2ncc(C#CC(C)C)cc2C(=O)N([C@H](C)CO)C[C@H]1C,·,0,-9,·,1,·
C[C@@H]1CCCCO[C@@H](CN(C)C(=O)C2CCCCC2)[C@H](C)CN([C@@H](C)CO)C(=O)c2cc(NS(=O)(=O)c3ccc(Cl)cc3)ccc2O1,·,-20,-10,·,81*,·
C[C@H](CO)N1C[C@H](C)[C@H](CN(C)Cc2cncnc2)Oc2cc(C#CC3CCCC3)ccc2S1(=O)=O,·,-15,12,·,2,·
COc1ccc2c3c([nH]c2c1)[C@@H](CO)N(C(=O)c1cccc(F)c1)CC31CCN(S(=O)(=O)c2cccs2)CC1,·,-17,·,·,·,·
CC=Cc1ccc2n(c1=O)C[C@H]1[C@H](CO)[C@@H](C(=O)NCCCN3CCOCC3)N(C)[C@@H]21 (mixture of isomers),·,-3,·,·,-11,·
CCCOc1ccc2[nH]c(C(=O)N/N=C/c3cc(OC)c(OC)c(OC)c3)cc2c1,-26,-7,4,-16,91*,-38
Cc1ccccc1COC(=O)c1cc([N+](=O)[O-])ccc1N1CCOCC1,10,·,4,7,24,-14
C[C@@H]1CN([C@@H](C)CO)C(=O)Cc2cc(NC(=O)Cc3ccccc3)ccc2O[C@H]1CN(C)Cc1ccc(-c2ccccc2)cc1,·,20,·,·,79*,·
Cc1ncc(CO)c(/C=N/Nc2ccc(C(F)(F)F)cn2)c1O,88*,1,6,81,32,30
O=C1C(Nc2ccc(O)cc2)=C/C(=N/S(=O)(=O)c2cccs2)c2ccccc21,114*,25,17,100*,101*,96*
O=C(Nc1cccc(F)c1)N[C@@H]1CC[C@@H](CCNS(=O)(=O)c2cccc(Cl)c2)O[C@@H]1CO,·,-1,·,·,107*,·
SMILES,aSyn 5UTR inh,EWS-Fli block,FN deposition inh,Shn3 inh set2,PAX8 reporter,EBV LMP1 NFkB
Cc1cc(C)cc(Nc2nc3ccccc3c(=O)[nH]2)c1,-21,-10,·,-8,-11,-3
COc1ccc(/C=N\NC(=O)c2ccccc2)cc1COc1ccccc1,11,-14,-5,-11,·,-1
Cc1cc(C)c(C)c(S(=O)(=O)N2CCN(c3ncnc4ccccc34)CC2)c1C,·,23,10,86*,53,23
COc1cc(NC(=O)c2ccc([N+](=O)[O-])o2)ccc1NC(=O)c1ccco1,11,·,2,68,90*,-34
O=Nc1c(O)c2ccccc2c2ccccc12,47,35,38*,79,20,3
Cn1c(=O)n(C)c2cc(S(=O)(=O)N3CCOCC3)ccc21,22,·,5,-17,·,1
O=C(O)CCNc1ccc(NCCC(=O)O)c2c1C(=O)c1ccccc1C2=O,15,3,3,10,40,3
Cc1ccc(C(=O)Nc2cccc(C(F)(F)F)c2)cc1Nc1cnccn1,34,-19,-3,12,3,16
CCCC#Cc1ccc([C@@H]2[C@@H](CO)N3CCCCN(S(=O)(=O)Cc4ccccc4)C[C@@H]23)cc1,·,-5,·,·,-8,·
O=C(NC(CSCc1ccccc1)C(=O)N/N=C/c1ccc(O)cc1O)c1ccc([N+](=O)[O-])cc1 (stereo unspecified),84*,·,3,91*,·,17
CN(C)CCCn1c(SCC(=O)N2c3ccccc3Sc3ccccc32)nc2ccccc2c1=O,36,54*,-2,-7,5,-7
C[C@@H]1CCCCO[C@H](CN(C)Cc2ccc3c(c2)OCO3)[C@H](C)CN([C@H](C)CO)C(=O)c2cc(NC(=O)Nc3cccc4ccccc34)ccc2O1,·,8,·,·,8,·
Cc1ccc2nc(NNC(=O)c3ccc4c(c3)OCCO4)sc2c1,-30,-9,-2,-11,11,-10
COc1ccc(NC(=S)NCc2cccs2)cc1,-42,-19,1,-5,-11,57*
O=C(C[C@@H]1C=C[C@@H](NC(=O)C2CCOCC2)[C@@H](CO)O1)Nc1nccs1,·,8,·,·,17,·
O=C(c1[nH]c(C(F)(F)F)nc1-c1ccccc1)N1CCN(c2ccccc2)CC1,·,65*,19,5,29,·
Cc1ccnc(NC(=O)c2ccc(C(=O)c3ccccc3)cc2)c1,31,?,-11,-14,3,50*
COc1ccccc1/C=C/C(=O)c1ccc(Cl)cc1,-62,·,·,-24,·,68*
C[C@H]1CN([C@@H](C)CO)C(=O)Cc2cc(NC(=O)C3CC3)ccc2O[C@H]1CN(C)S(=O)(=O)c1ccc(F)cc1,·,-6,·,·,·,·
COc1ccc(NC(=O)Nc2cccc3c2O[C@@H](CN(C)Cc2ccc(C(F)(F)F)cc2)[C@@H](C)CN([C@@H](C)CO)C3=O)cc1,·,2,·,·,·,·
CCc1csc(N2[C@H](C#N)[C@H](c3ccc(C4=CCCC4)cc3)[C@H]2CO)n1,·,9,4,·,11,·
C[C@@H]1CN([C@H](C)CO)C(=O)c2cc(NC(=O)Nc3ccccc3)ccc2O[C@@H](C)CCCCO[C@H]1CN(C)Cc1ccc(Cl)c(Cl)c1,·,9,-21,·,104*,·
COc1ccc(S(=O)(=O)Nc2ccc3c(c2)CC(=O)N([C@H](C)CO)C[C@H](C)[C@H](CN(C)Cc2ccc(-c4ccccc4)cc2)O3)cc1,·,9,·,·,17,·

# Compound activity from PubChem.
